Experimental data as given in ChEMBL document CHEMBL1130191 (J Med Chem, 1997).
pIC50: −log10 of the molar value. Converted amounts (≈) assume the structure as drawn.

Tests used:
[1] = system: P388; experiment: Inhibition of P388 Leukemia cell proliferation; type: functional, cell-based; conditions: Mus musculus
Method in brief: (§1)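 P388 murine leukemia cells exposed to a range of drug concentrations for 96 h at 37 °C; viability scored by neutral red staining; IC50 is the concentration giving 50% growth inhibition.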

[2] = target: Protein kinase C alpha type (Homo sapiens, UniProt P17252); experiment: Inhibition of Protein kinase C alpha
Method in brief: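 Recombinant PKC-α, partially purified; protamine sulfate substrate without phosphatidylserine or diacylglycerol; γ-33P incorporation measured by spotting aliquots on P81 paper. Compounds serially diluted 10-fold in DMSO/water 50:50. Two independent experiments; IC50 in μM.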

[3] = system: B16; experiment: Inhibition of murine B16 Melanoma cell proliferation; type: functional, cell-based, Mus musculus
Method in brief: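 Clonogenic assay: B16 melanoma cells (EMEM with 10% FCS, 37 °C, 5% CO2) seeded 200 per dish, attached 20 h, exposed to increasing drug concentrations 24 h, washed, regrown 12 days; methanol-fixed, crystal violet-stained, colonies >50 cells counted. IC50 is concentration giving 50% cloning efficiency versus untreated.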

[4] = system: Bacillus cereus; experiment: Antimicrobial activity against Bacillus cereus; type: functional
Method in brief: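 B. cereus ATCC 14579 in Mueller-Hinton broth pH 7.4, compounds diluted in DMSO across 12 tubes spanning 100 to 0.05 μg/mL; growth read after 24 h at 27 °C; MIC taken as lowest inhibitory concentration. Disk diffusion screen also run: 6 mm paper disks carrying 300 μg drug in DMSO, 24 h at 27 °C.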

[5] = system: DNA topoisomerase II (Bos taurus); experiment: Inhibition of calf thymus Topoisomerase-2
[6] = system: DNA topoisomerase I (Bos taurus); experiment: Inhibition of calf thymus Topoisomerase-I
[7] = system: P388; experiment: Inhibition of P388 murine leukemia cell proliferation; type: functional, cell-based; conditions: Mus musculus; method in brief: as §1

Q: With `CN1C(=O)c2c(c3c4ccccc4n(C4OC(CO)C(O)C(O)C4O)c3c3[nH]c4ccccc4c23)C1=O` (stereo in doubt; 7) [listing 1 of 2 here] as the compound, how does the pIC50 [1] read?
A: 5.22

Q: What about the pIC50 [2] of the same compound?
A: 4.23

Q: What about the pIC50 ([3]; b16) of the same compound?
A: 6.28

Q: And the MIC ([4]; Bacillus cereus, read-out: MIC)?
A: 6.2 µM (≈ 3.11 µg/mL)

Q: For `CC(=O)OCC1OC(n2c3ccccc3c3c4c(c5c6ccccc6[nH]c5c32)C(=O)N(C)C4=O)C(OC(C)=O)C(OC(C)=O)C1OC(C)=O` (stereo in doubt; 5), which MIC [5] is on record?
A: > 15 µM

Q: And the MIC [6]?
A: > 15 µM

Q: `CC(=O)OCC1OC(n2c3ccccc3c3c4c(c5c6ccccc6[nH]c5c32)C(=O)N(C)C4=O)C(OC(C)=O)C(OC(C)=O)C1OC(C)=O` (stereo in doubt; 4) [listing 1 of 2 here] was tested. Which MIC [5] did it give?
A: > 15 µM

Q: And the MIC [6]?
A: > 15 µM

Q: `CN1C(=O)c2c(c3c4ccccc4n(C4OC(CO)C(O)C(O)C4O)c3c3[nH]c4ccccc4c23)C1=O` (stereo in doubt; 10) [listing 1 of 2 here] was tested. Which pIC50 [2] did it give?
A: 4.00

Q: What about the pIC50 ([3]; b16) of the same compound?
A: 5.27

Q: `CN1C(=O)c2c(c3c4ccccc4n(C4OC(CO)C(O)C(O)C4O)c3c3[nH]c4ccccc4c23)C1=O` (stereo in doubt; 8) [listing 1 of 2 here] was tested. Which pIC50 [2] did it give?
A: < 4.00

Q: What about the pIC50 ([3]; b16) of the same compound?
A: 5.48

Q: What about the MIC [4] of the same compound?
A: 12.4 µM (≈ 6.22 µg/mL)

Q: How did the pIC50 [2] turn out when `CN1C(=O)c2c(c3c4ccccc4n(C4OC(CO)C(O)C(O)C4O)c3c3[nH]c4ccccc4c23)C1=O` (stereo in doubt; 9) [listing 1 of 2 here] was run?
A: 4.21

Q: `CN1C(=O)c2c(c3c4ccccc4n(C4OC(CO)C(O)C(O)C4O)c3c3[nH]c4ccccc4c23)C1=O` (stereo in doubt; 8) [listing 2 of 2 here] was tested. Which MIC [5] did it give?
A: > 20 µM

Q: And the MIC [6]?
A: 2 µM (≈ 1 µg/mL)

Q: How did the pIC50 [1] turn out when `CC1OC(n2c3ccccc3c3c4c(c5c6ccccc6[nH]c5c32)C(=O)N(C)C4=O)C(O)C(O)C1O` (stereo in doubt; 14) [listing 1 of 2 here] was run?
A: 5.21

Q: And the pIC50 [2]?
A: < 4.00

Q: What about the pIC50 ([3]; Mus musculus, B16) of the same compound?
A: 5.43

Q: And the MIC [4]?
A: 3.1 µM (≈ 1.51 µg/mL)

Q: Which MIC [5] does the source give for `CC(=O)OCC1OC(n2c3ccccc3c3c4c(c5c6ccccc6[nH]c5c32)C(=O)N(C)C4=O)C(OC(C)=O)C(OC(C)=O)C1OC(C)=O` (stereo in doubt; 3) [listing 1 of 2 here] here?
A: > 15 µM

Q: And the MIC [6]?
A: > 15 µM

Q: With `CO[C@H]1[C@H](O)[C@@H](O)[C@H](n2c3c(Cl)cccc3c3c4c(c5c6cccc(Cl)c6[nH]c5c32)C(=O)N(C)C4=O)O[C@@H]1CO` as the compound, how does the pIC50 [1] read?
A: 6.22

Q: And the pIC50 [2]?
A: < 4.00

Q: What about the pIC50 ([3]; Mus musculus, B16) of the same compound?
A: 6.21

Q: What about the MIC ([4]; Bacillus cereus, read-out: MIC) of the same compound?
A: > 85 µM

Q: `CC(=O)OCC1OC(n2c3ccccc3c3c4c(c5c6ccccc6[nH]c5c32)C(=O)N(C)C4=O)C(OC(C)=O)C(OC(C)=O)C1OC(C)=O` (stereo in doubt; 6) [listing 1 of 2 here] was tested. Which pIC50 [2] did it give?
A: < 4.00

Q: What about the pIC50 ([3]; b16) of the same compound?
A: 4.12

Q: `CN1C(=O)c2c(c3c4ccccc4n(C4OC(CO)C(O)C(O)C4O)c3c3[nH]c4ccccc4c23)C1=O` (stereo in doubt; 10) [listing 2 of 2 here] was tested. Which MIC [5] did it give?
A: > 20 µM

Q: And the MIC [6]?
A: 0.6 µM (≈ 0.301 µg/mL)

Q: How did the MIC [5] turn out when `CC1OC(n2c3ccccc3c3c4c(c5c6ccccc6[nH]c5c32)C(=O)N(C)C4=O)C(O)C(O)C1O` (stereo in doubt; 13) [listing 1 of 2 here] was run?
A: > 20 µM

Q: What about the MIC [6] of the same compound?
A: > 20 µM

Q: With `CC(=O)OCC1OC(n2c3ccccc3c3c4c(c5c6ccccc6[nH]c5c32)C(=O)N(C)C4=O)C(OC(C)=O)C(OC(C)=O)C1OC(C)=O` (stereo in doubt; 6) [listing 2 of 2 here] as the compound, how does the MIC [5] read?
A: > 15 µM

Q: What about the MIC [6] of the same compound?
A: > 15 µM

Q: With `CO[C@H]1[C@H](O)[C@@H](O)[C@H](n2c3ccccc3c3c4c(c5c6ccccc6[nH]c5c32)C(=O)N(C)C4=O)O[C@@H]1CO` as the compound, how does the pIC50 [1] read?
A: 6.15

Q: And the MIC [6]?
A: 0.6 µM (≈ 0.309 µg/mL)

Q: And the pIC50 [2]?
A: < 4.00

Q: And the pIC50 ([3]; Mus musculus, B16)?
A: 5.97

Q: What about the MIC ([4]; Bacillus cereus, read-out: MIC) of the same compound?
A: 1.55 µM (≈ 0.799 µg/mL)

Q: `CO[C@H]1[C@H](O)[C@@H](O)[C@H](n2c3ccccc3c3c4c(c5c6ccccc6[nH]c5c32)C(=O)NC4=O)O[C@@H]1CO` was tested. Which MIC [5] did it give?
A: > 19 µM

Q: And the pIC50 [1]?
A: 5.17

Q: And the MIC [6]?
A: 1.95 µM (≈ 0.978 µg/mL)

Q: What about the pIC50 [2] of the same compound?
A: < 4.00

Q: And the MIC ([4]; Bacillus cereus, read-out: MIC)?
A: > 97 µM

Q: What does the source list for `CN1C(=O)c2c(c3c4ccccc4n(C4OC(CO)C(O)C(O)C4O)c3c3[nH]c4ccccc4c23)C1=O` (stereo in doubt; 7) [listing 2 of 2 here]?
A: MIC [5]: > 20 µM; MIC [6]: > 20 µM

Q: What does the source list for `CC(=O)OCC1OC(n2c3ccccc3c3c4c(c5c6ccccc6[nH]c5c32)C(=O)N(C)C4=O)C(OC(C)=O)C(OC(C)=O)C1OC(C)=O` (stereo in doubt; 4) [listing 2 of 2 here]?
A: pIC50 [1]: < 4.82; pIC50 ([3]; b16): 4.11; MIC ([4]; Bacillus cereus, read-out: MIC): > 74 µM

Q: `CN1C(=O)c2c(c3c4ccccc4n(C4OC(CO)C(O)C(O)C4O)c3c3[nH]c4ccccc4c23)C1=O` (stereo in doubt; 9) [listing 2 of 2 here] was tested. Which MIC [5] did it give?
A: > 20 µM

Q: What about the MIC [6] of the same compound?
A: 6 µM (≈ 3.01 µg/mL)

Q: `CC1OC(n2c3ccccc3c3c4c(c5c6ccccc6[nH]c5c32)C(=O)N(C)C4=O)C(O)C(O)C1O` (stereo in doubt; 13) [listing 2 of 2 here] was tested. Which pIC50 [2] did it give?
A: 4.09

Q: What about the pIC50 ([3]; b16) of the same compound?
A: 5.32

Q: What about the MIC [4] of the same compound?
A: 103 µM (≈ 50 µg/mL)

Q: Which results are given for `CC(=O)OCC1OC(n2c3ccccc3c3c4c(c5c6ccccc6[nH]c5c32)C(=O)N(C)C4=O)C(OC(C)=O)C(OC(C)=O)C1OC(C)=O` (stereo in doubt; 3) [listing 2 of 2 here]?
A: pIC50 [2]: < 4.00; pIC50 ([3]; b16): 5.60

Q: Which MIC [5] does the source give for `CC1OC(n2c3ccccc3c3c4c(c5c6ccccc6[nH]c5c32)C(=O)N(C)C4=O)C(O)C(O)C1O` (stereo in doubt; 14) [listing 2 of 2 here] here?
A: > 20 µM

Q: What about the MIC [6] of the same compound?
A: 2 µM (≈ 0.971 µg/mL)

Q: How did the pIC50 [7] turn out when `CO[C@H]1[C@H](O)[C@@H](O)[C@H](n2c3c(Cl)cccc3c3c4c(c5c6cccc(Cl)c6[nH]c5c32)C(=O)NC4=O)O[C@@H]1CO` [REBECCAMYCIN] was run?
A: 6.30

Q: What about the pIC50 [2] of the same compound?
A: < 4.00

Q: What about the MIC ([4]; Bacillus cereus, read-out: MIC) of the same compound?
A: 10.9 µM (≈ 6.22 µg/mL)
